Reference: paper PMC8590456 (Nature chemical biology, 2021)

Experiments:
CDK9 = CDK9 (Homo sapiens, UniProt P50750+Q96SW2); experiment: Immunoblot of CDK9 in parental and resistant cells; format: cell-based; settings: parental and resistant Jurkat and MOLT4 cells, 250 nM, 8 h
In short: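 Parental and resistant Jurkat and MOLT4 cells were treated 8 h with DMSO, CDK12 degraders or a CDK9 degrader (250 nM). Lysis was in NP40 buffer with protease and phosphatase inhibitors plus 1 mM PMSF. Immunoblots for CDK12 and CDK9, with GAPDH loading control, were imaged on an infrared scanner. Representative of n=2 independent experiments.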

CDK13 = CDK13 (Homo sapiens, UniProt Q14004); experiment: Immunoblot of CDK13 protein level in Jurkat cells; format: cell-based; settings: 6 h, indicated concentrations
In short: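 Jurkat cells were treated 6 h with DMSO or CDK12 degraders at the indicated concentrations in a preliminary screen. Lysis was in NP40 buffer with protease and phosphatase inhibitors plus 1 mM PMSF. Immunoblots for CDK12, CDK13 and β-actin were imaged on an infrared scanner.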

Cyclin K = experiment: Immunoblot of Cyclin K protein level in Jurkat cells; format: cell-based, Human; settings: 6 h
Jurkat cells = experiment: 3' poly; format: cell-based, Human; settings: 8 h
In short: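 Poly(A) 3'-end libraries were sequenced. Metagene profiles of normalised reads span gene bodies ±2 kb, with sense and antisense reads shown separately. Differential expression used 3' UTR-associated poly(A)-site counts summed per gene. Intronic versus 3' UTR poly(A) usage was compared by odds ratio for transcripts with TPM > 1.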

[1] = tested on: CRBN−/− cells (Jurkat and MOLT4); experiment: 3-day growth rate inhibition; format: cell-based, Human; settings: 72 h
In short: (§1)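 Cells were kept in RPMI 1640 with 10% FBS at 37 °C and 5% CO2, then plated at 6×10^3 cells/well for 24 h. Time 0 was read, then cells were dosed 10 nM–10 μM for 72 h. Viable cells were read by CellTiter-Glo luminescence. GR values, GR50 and GRmax were calculated from time-0 and 72-h data, with growth relative to DMSO. Mean ± s.d., n=3 biologically independent samples, representative of 2 experiments.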

Jurkat and MOLT4 cells = experiment: Cell cycle analysis by FACS; format: cell-based, Human; settings: 24 h, BSJ-4-116 50 nM, BSJ-4-116NC 100 nM
In short: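 Jurkat or MOLT4 cells (0.5×10^6) were treated 24 h. They were fixed in ice-cold 70% ethanol at −20 °C, treated with RNase A (0.5 mg/ml), stained with propidium iodide (50 µg/ml) and analysed by flow cytometry. […] is given as mean ± s.d. of n=2 biologically independent samples, representative of 2 experiments.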

CDK12 I733V/Cyclin K = CDK12 I733V/Cyclin K (Homo sapiens, UniProt Q9NYV4, I733V); experiment: 32P-labeled ATP mutated CDK12 kinase assay; format: biochemical; settings: recombinant I733V CDK12 vs wild type
In short: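 GST-CDK12 (714–1063) I733V (site-directed mutagenesis) and GST-cyclin K (1–267) were co-expressed with yeast CAK in Sf9 cells for 72 h. Purification was by GST affinity, TEV tag cleavage and size exclusion. The 0.2 μM complex was preincubated with varying compound concentrations for 5 min at 30 °C. Substrate and 0.2 mM [γ-32P]-ATP were added for 15 min at 30 °C. The reaction was stopped with 50 mM EDTA, spotted onto nitrocellulose, washed in phosphoric acid and scintillation-counted.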

[2] = tested on: wild-type T-ALL cell lines (Jurkat and MOLT4); experiment: 3-day growth rate inhibition; format: cell-based, Human; settings: GR assay, 72 h
In short: as §1

CDK13, sequence (Q14004 whole entry): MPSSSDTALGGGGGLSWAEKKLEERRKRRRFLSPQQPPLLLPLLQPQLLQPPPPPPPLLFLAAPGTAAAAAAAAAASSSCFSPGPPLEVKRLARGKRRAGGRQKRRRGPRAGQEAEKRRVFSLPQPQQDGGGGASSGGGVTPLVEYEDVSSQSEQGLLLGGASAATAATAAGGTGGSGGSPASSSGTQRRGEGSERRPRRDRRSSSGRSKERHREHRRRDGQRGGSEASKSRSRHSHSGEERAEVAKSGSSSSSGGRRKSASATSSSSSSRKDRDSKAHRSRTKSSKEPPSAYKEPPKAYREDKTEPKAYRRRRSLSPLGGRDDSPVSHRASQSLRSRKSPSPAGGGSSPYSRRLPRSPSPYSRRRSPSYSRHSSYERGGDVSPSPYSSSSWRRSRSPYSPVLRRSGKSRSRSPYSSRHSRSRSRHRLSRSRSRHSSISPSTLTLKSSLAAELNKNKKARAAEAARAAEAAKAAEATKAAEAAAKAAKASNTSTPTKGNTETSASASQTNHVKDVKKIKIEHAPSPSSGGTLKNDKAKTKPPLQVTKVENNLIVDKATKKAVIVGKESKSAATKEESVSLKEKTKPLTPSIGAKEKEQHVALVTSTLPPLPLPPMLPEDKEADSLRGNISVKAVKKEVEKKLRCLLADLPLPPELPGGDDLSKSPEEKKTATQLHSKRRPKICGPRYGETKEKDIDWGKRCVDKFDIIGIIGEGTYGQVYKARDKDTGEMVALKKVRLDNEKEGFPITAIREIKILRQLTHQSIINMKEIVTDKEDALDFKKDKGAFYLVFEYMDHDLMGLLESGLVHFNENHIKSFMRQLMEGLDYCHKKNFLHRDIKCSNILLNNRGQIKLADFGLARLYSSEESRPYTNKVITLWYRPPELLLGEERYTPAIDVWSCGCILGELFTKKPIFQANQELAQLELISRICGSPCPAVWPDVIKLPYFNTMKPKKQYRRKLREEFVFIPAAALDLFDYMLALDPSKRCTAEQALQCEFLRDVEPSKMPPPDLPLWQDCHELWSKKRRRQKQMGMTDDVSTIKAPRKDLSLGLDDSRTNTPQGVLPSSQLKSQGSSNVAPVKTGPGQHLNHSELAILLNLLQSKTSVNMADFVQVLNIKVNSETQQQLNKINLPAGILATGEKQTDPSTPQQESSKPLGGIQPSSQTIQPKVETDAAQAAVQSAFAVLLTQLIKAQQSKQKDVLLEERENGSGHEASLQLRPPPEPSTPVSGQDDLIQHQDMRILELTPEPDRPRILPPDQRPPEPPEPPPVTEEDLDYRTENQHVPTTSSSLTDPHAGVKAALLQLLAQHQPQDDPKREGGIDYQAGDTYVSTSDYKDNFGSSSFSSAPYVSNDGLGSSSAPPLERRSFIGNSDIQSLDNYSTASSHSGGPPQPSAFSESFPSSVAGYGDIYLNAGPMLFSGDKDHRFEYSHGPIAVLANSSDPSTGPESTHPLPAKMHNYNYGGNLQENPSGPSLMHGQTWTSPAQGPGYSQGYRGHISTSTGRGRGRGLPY
CDK13, sequence (O75909 whole entry partner): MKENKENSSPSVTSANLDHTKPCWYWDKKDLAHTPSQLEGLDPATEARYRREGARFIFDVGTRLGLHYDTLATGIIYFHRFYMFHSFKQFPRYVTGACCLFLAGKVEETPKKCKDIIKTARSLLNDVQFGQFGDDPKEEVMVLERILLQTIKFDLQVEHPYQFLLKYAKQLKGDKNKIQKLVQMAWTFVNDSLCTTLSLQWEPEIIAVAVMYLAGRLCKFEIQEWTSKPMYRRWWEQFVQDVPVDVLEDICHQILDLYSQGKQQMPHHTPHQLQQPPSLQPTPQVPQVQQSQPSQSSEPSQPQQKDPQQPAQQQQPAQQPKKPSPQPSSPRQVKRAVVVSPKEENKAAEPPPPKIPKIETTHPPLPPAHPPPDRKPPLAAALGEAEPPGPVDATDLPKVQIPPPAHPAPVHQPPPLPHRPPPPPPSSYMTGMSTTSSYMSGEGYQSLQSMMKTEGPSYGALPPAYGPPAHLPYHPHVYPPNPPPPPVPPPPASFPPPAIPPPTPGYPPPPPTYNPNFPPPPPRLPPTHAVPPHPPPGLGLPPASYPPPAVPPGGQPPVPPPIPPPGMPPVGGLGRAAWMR
CDK12 I733V/Cyclin K, sequence (Q9NYV4 714-1063 I733V): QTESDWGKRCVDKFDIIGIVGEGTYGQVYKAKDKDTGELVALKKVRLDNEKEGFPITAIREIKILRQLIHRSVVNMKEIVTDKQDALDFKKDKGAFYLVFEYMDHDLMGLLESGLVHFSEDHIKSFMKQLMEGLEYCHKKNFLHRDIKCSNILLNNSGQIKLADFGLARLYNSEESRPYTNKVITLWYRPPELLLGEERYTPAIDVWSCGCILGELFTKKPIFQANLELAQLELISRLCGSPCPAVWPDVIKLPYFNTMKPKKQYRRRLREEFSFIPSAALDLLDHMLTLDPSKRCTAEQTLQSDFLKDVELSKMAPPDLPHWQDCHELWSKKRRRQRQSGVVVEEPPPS
CDK12 I733V/Cyclin K, sequence (O75909 1-267 partner limits assumed): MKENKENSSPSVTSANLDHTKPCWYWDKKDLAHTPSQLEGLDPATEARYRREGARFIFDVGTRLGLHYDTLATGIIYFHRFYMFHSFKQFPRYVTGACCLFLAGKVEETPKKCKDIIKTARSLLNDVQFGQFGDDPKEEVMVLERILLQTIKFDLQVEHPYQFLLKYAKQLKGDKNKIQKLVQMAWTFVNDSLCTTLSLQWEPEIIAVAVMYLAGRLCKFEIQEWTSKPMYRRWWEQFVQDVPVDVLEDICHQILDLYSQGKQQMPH

CC(C)(C)c1cnc(CSc2cnc(NC(=O)C3CCN(CC(=O)NCCOCCOCCOCCNc4cccc5c4C(=O)N(C4CCC(=O)NC4=O)C5=O)CC3)s2)o1 (stereo not shown) [THAL-SNS-032]
sensitivity of resistant cells to CDK9 degrader (CDK9): remained equally sensitive

CN(C)C/C=C/C(=O)Nc1ccc(C(=O)N2CCC[C@@H](Nc3ncc(Cl)c(-c4c[nH]c5ccccc45)n3)C2)cc1 [THZ531]
CDK13 protein level (CDK13): no effect | Cyclin K protein level (Cyclin K): no effect | annotated terminal or 3' poly(A) sites (metagene analysis) (Jurkat cells): significant loss | downregulated transcripts (Jurkat cells; BSJ-4-116 50 nM, THZ531 250 nM, FDR <= 0.01): 7050 | sensitivity of CRBN−/− cells in GR assay [1]: responding similarly | cell cycle distribution (Jurkat and MOLT4 cells): accumulation of G2/M cells | effect of I733V on binding affinity in in vitro kinase assay (CDK12 I733V/Cyclin K): loss of binding affinity

CC(C)S(=O)(=O)c1ccccc1Nc1nc(N[C@@H]2CCCN(CCCCCCCNC(=O)COc3cccc4c3C(=O)N(C3CCC(=O)N(C)C3=O)C4=O)C2)ncc1Cl (stereo partly shown) [BSJ-4-116NC]
CDK13 protein level (CDK13): no effect | Cyclin K protein level (Cyclin K): no effect | genes differentially expressed vs DMSO control cells (Jurkat cells; 50 nM): 1 gene | fold less potent than BSJ-4-116 [2]: 10 fold | sensitivity of CRBN−/− cells in GR assay [1]: responding similarly
